The source made the active and inactive calls. No cut-off for these calls is given here.
Key:
Plasmodium falciparum = assay: Antimalarial activity against multidrug-resistant Plasmodium falciparum K1; format: functional, organism-based
Procedure, shortened: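 Microculture radioisotope assay against the multidrug-resistant K1 strain of P. falciparum, with IC50 read out. Dihydroartemisinin was run as the reference standard in the same assay system.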

Vero = assay: Cytotoxicity against Vero cells upto 140 uM; format: cell-based; settings: chlorocebus sabaeus
Procedure, shortened: (§1)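 Cytotoxicity was measured by a colorimetric method on purified compounds. The cells were human epidermoid carcinoma (KB), human breast cancer (BC), human lung cancer (NCI-H187) and African green monkey kidney fibroblast (Vero) cells.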

[1] = Cytotoxicity against human NCI-H187 cells upto 56 uM; format: cell-based; procedure, shortened: as §1
[2] = Cytotoxicity against human BC cells upto 56 uM; format: cell-based; settings: for Activity: human, bc; procedure, shortened: as §1
KB = assay: Cytotoxicity against human KB cells upto 56 uM; format: cell-based; procedure, shortened: as §1

O=CNC(=C\c1ccc(O)c(O)c1)/C(=C/c1ccc(O)c(O)c1)NC=O [CORDYFORMAMIDE]
IC50 (Plasmodium falciparum): 18 µM
Activity (Vero): Not Active
Activity [1]: Not Active
IC50 ([2]; Homo sapiens, BC): 39 µM
Activity (KB): Not Active

C[C@H]1[C@@H](O)O[C@@H]2O[C@@]3(C)CC[C@H]4[C@H](C)CC[C@@H]1[C@@]24OO3 [ARTENIMOL]
IC50 (Plasmodium falciparum): 0.0042 µM

CC(=O)O/C=N/C(=C\c1ccc(OC(C)=O)c(OC(C)=O)c1)C(=C/c1ccc(OC(C)=O)c(OC(C)=O)c1)/N=C/OC(C)=O
Activity (Plasmodium falciparum): inactive
Activity (Vero): Not Active
Activity [1]: Not Active
Activity [2]: Not Active
Activity (KB): Not Active

COc1ccc(/C=C(/C(=C/c2ccc(OC)c(OC)c2)N(C)C=O)N(C)C=O)cc1OC
Activity (Plasmodium falciparum): inactive
Activity (Vero): Not Active
Activity [1]: Not Active
Activity [2]: Not Active
Activity (KB): Not Active

Reference: ChEMBL document CHEMBL1142098, “A xanthocillin-like alkaloid from the insect pathogenic fungus Cordyceps brunnearubra BCC 1395” (J Nat Prod, 2007)
